Test results as given in ChEMBL document CHEMBL1158012, “Sapinofuranones A and B, two new 2(3H)-dihydrofuranones produced by sphaeropsis sapinea, a common pathogen of conifers” (J Nat Prod, 1999).

What was measured:
Format in all cases: organism-based
Details in all cases: in vivo
Solanum lycopersicum [1] = assay: Phytotoxicity against Lycopersicon esculatum L var. Marmande assessed as browning of petioles and leaves at 0.05 to 0.1 mg/ml after 48 hrs
Summary of the method: (§1)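 Tomato (var. Marmande) seedlings were grown at 25 °C, 70-80% relative humidity and a 12 h photoperiod. Cuttings from 21-day-old seedlings were placed in 3 mL of solution at 0.05-0.1 mg/mL for 48 h, then moved to distilled water. Epinasty and browning were scored over 2 days.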

[2] = test system: Hesperocyparis macrocarpa; assay: Phytotoxicity against Cupressus macrocarpa var. lambertiana assessed as sapwood stain like symptoms on seedlings at 0.1 to 0.2 mg/ml after 96 hrs
Summary of the method: (§2)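 A 0.1 mg/mL solution was injected into the cortical tissue 25 cm from the apex of 3-year-old cypress or 2-year-old pine seedlings. Stain, needle and blight symptoms were then scored.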

Pinus halepensis [3] = assay: Phytotoxicity against Pinus halepensis L assessed as appearance of severe needles on seedlings at 0.1 to 0.2 mg/ml after 96 hrs; summary of the method: as §2
Pinus radiata [4] = assay: Phytotoxicity against Pinus radiata L assessed as yellowing of twigs at 0.1 to 0.2 mg/ml after 96 hrs
Summary of the method: (§3)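 Severed cypress or pine twig cuttings were placed in 3 mL of test solution at 0.1-0.2 mg/mL for 96 h, then moved to distilled water. They were kept in a growth chamber at 23 °C, 60% relative humidity and low light. Symptoms were scored over 21 days.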

Hesperocyparis arizonica [5] = assay: Phytotoxicity against Cupressus arizonica assessed as sapwood stain like symptoms on seedlings at 0.1 to 0.2 mg/ml after 96 hrs; summary of the method: as §2
Solanum lycopersicum [6] = assay: Phytotoxicity against Lycopersicon esculatum L var. Marmande assessed as appearance of epinasty on petioles at 0.05 to 0.1 mg/ml after 48 hrs; summary of the method: as §1
Cupressus sempervirens [7] = assay: Phytotoxicity against Cupressus sempervirens var. pyramidalis assessed as sapwood stain like symptoms on seedlings at 0.1 to 0.2 mg/ml after 96 hrs; summary of the method: as §2
Pinus radiata [8] = assay: Phytotoxicity against Pinus radiata L assessed as appearance of severe needles on seedlings at 0.1 to 0.2 mg/ml after 96 hrs; summary of the method: as §2
Cupressus sempervirens [9] = assay: Phytotoxicity against Cupressus sempervirens var. pyramidalis assessed as browning of twigs at 0.1 to 0.2 mg/ml after 96 hrs; summary of the method: as §3
Hesperocyparis arizonica [10] = assay: Phytotoxicity against Cupressus arizonica assessed as browning of twigs at 0.1 to 0.2 mg/ml after 96 hrs; summary of the method: as §3
Pinus halepensis [11] = assay: Phytotoxicity against Pinus halepensis L assessed as yellowing of twigs at 0.1 to 0.2 mg/ml after 96 hrs; summary of the method: as §3
[12] = test system: Hesperocyparis macrocarpa; assay: Phytotoxicity against Cupressus macrocarpa var. lambertiana assessed as browning of twigs at 0.1 to 0.2 mg/ml after 96 hrs; summary of the method: as §3

Measured: Activity

C/C=C/C=C\[C@H](O)[C@H]1CCC(=O)O1 [SAPINOFURANONE A]
Toxic: all assays above

C/C=C/C=C\[C@@H](O)[C@H]1CCC(=O)O1 [SAPINOFURANONE B]
Toxic: all assays above
